Source: ChEMBL document CHEMBL3112537, “A novel series of 6-substituted 3-(pyrrolidin-1-ylmethyl)chromen-2-ones as selective monoamine oxidase (MAO) A inhibitors” (Eur J Med Chem, 2014)
Active and inactive are the calls of the source. No cut-off for these calls is given here.

How the values were obtained:
[1] = species on record: Homo sapiens; test: Selectivity index, ratio of IC50 for human recombinant MAO-B to IC50 for human recombinant MAO-A
How it was run: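 Selectivity index for MAO A = IC50(MAO B)/IC50(MAO A), with both human isoforms assayed against kynuramine substrate.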

[2] = tested on: Rattus norvegicus; test: In vivo inhibition of MAO-A in Sprague-Dawley rat assessed as 5-hydroxyindoleacetic acid in brain striatum at 37 umol/kg, sc after 1 hr by HPLC/EC analysis relative to control; assay type: functional; parameters: scale not given: the % may be the effect or the level left
How it was run: (§1)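 Freely moving rats dosed subcutaneously and sacrificed 1 h later. Striatal DOPAC, 3-MT and 5-HIAA were measured post mortem and expressed as % of saline control (n = 4). Significance was by Student's t-test, P < 0.05.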

[3] = tested on: Rattus norvegicus; test: In vivo inhibition of MAO-A in Sprague-Dawley rat assessed as 3-methoxytyramine level in brain striatum at 37 umol/kg, sc after 1 hr by HPLC/EC analysis relative to control; assay type: functional; parameters: scale not given: the % may be the effect or the level left; how it was run: as §1
[4] = tested on: Rattus norvegicus; test: In vivo inhibition of MAO-A in Sprague-Dawley rat assessed as 3,4-dihydroxyphenylacetic acid level in brain striatum at 37 umol/kg, sc after 1 hr by HPLC/EC analysis relative to control; assay type: functional; parameters: scale not given: the % may be the effect or the level left; how it was run: as §1
[5] = target: T1, Amine oxidase [flavin-containing] B (Homo sapiens, UniProt P27338); test: Inhibition of human recombinant MAO-B assessed as kynuramine oxidation to 4-hydroxyquinoline after 40 mins by LC-MS/MS analysis
T1 sequence (P27338 whole entry): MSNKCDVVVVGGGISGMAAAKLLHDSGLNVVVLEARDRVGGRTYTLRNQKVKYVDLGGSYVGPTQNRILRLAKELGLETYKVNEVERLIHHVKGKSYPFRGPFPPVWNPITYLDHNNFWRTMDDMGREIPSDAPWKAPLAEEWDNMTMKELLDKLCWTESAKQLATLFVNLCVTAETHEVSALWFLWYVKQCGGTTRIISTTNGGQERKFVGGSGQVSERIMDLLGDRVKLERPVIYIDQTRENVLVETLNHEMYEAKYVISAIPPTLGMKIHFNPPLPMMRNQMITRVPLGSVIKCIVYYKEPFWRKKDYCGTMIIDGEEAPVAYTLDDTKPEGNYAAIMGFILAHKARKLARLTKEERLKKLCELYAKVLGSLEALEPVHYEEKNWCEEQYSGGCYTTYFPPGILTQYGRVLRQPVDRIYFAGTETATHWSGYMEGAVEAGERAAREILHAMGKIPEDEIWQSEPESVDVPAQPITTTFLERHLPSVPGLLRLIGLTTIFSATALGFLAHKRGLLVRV
How it was run: (§2)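 Human MAO A and MAO B inhibition using kynuramine as a mixed substrate for both isoforms. IC50 is given as the mean ± SE of duplicate determinations.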

[6] = target: T2, Amine oxidase [flavin-containing] A (Homo sapiens, UniProt P21397); test: Inhibition of human recombinant MAO-A assessed as kynuramine oxidation to 4-hydroxyquinoline after 40 mins by LC-MS/MS analysis; how it was run: as §2
T2 sequence (P21397 whole entry): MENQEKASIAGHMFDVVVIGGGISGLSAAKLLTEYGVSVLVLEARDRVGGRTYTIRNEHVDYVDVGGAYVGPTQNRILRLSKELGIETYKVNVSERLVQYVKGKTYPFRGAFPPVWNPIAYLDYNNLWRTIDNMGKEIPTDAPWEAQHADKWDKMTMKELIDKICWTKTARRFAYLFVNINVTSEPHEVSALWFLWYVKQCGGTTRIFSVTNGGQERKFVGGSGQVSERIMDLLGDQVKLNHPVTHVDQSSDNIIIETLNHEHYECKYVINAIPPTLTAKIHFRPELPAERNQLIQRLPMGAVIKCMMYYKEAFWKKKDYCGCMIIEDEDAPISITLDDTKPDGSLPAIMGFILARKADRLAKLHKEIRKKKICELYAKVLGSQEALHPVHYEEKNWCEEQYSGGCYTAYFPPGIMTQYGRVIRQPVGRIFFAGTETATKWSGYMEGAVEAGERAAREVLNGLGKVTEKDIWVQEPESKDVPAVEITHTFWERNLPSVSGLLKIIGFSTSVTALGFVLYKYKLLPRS

[7] = Aqueous solubility of the compound in saline solution; assay type: physicochemical
[8] = Metabolic stability in rat liver microsomes assessed as compound remaining at 5 uM after 60 mins by LC-MS/MS analysis; assay type: ADME; settings: read-out: Stability
How it was run: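 Incubation with rat liver microsomes, read as % of compound remaining after 60 min.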

[9] = tested on: Rattus norvegicus; test: In vivo inhibition of MAO-A in Sprague-Dawley rat assessed as 5-hydroxyindoleacetic acid in brain striatum at 100 umol/kg, sc after 1 hr by HPLC/EC analysis relative to control; assay type: functional; parameters: scale not given: the % may be the effect or the level left; how it was run: as §1
[10] = tested on: Rattus norvegicus; test: In vivo inhibition of MAO-A in Sprague-Dawley rat assessed as 3-methoxytyramine level in brain striatum at 100 umol/kg, sc after 1 hr by HPLC/EC analysis relative to control; assay type: functional; parameters: scale not given: the % may be the effect or the level left; how it was run: as §1
[11] = tested on: Rattus norvegicus; test: In vivo inhibition of MAO-A in Sprague-Dawley rat assessed as 3,4-dihydroxyphenylacetic acid level in brain striatum at 100 umol/kg, sc after 1 hr by HPLC/EC analysis relative to control; assay type: functional; parameters: scale not given: the % may be the effect or the level left; how it was run: as §1
[12] = target: D(2) dopamine receptor (Homo sapiens, UniProt P14416); test: Antagonist activity at dopamine D2 receptor (unknown origin) expressed in HEK cells co-expressing Gqi5 assessed as inhibition of dopamine-induced effect by FLIPR assay; assay type: cell-based, HEK293
[13] = tested on: Rattus norvegicus; test: In vivo inhibition of MAO-A in Sprague-Dawley rat assessed as 5-hydroxyindoleacetic acid in brain striatum at 53 umol/kg, sc after 1 hr by HPLC/EC analysis relative to control; assay type: functional; parameters: scale not given: the % may be the effect or the level left
How it was run: (§3)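 Freely moving rats were given a subcutaneous dose and sacrificed 1 h later. Striatal DOPAC, 3-MT and 5-HIAA were measured post mortem and expressed as % of saline control (n = 4). Significance was tested by Student's t-test (P < 0.05).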

[14] = tested on: Rattus norvegicus; test: In vivo inhibition of MAO-A in Sprague-Dawley rat assessed as 3-methoxytyramine level in brain striatum at 53 umol/kg, sc after 1 hr by HPLC/EC analysis relative to control; assay type: functional; parameters: scale not given: the % may be the effect or the level left; how it was run: as §3
[15] = tested on: Rattus norvegicus; test: In vivo inhibition of MAO-A in Sprague-Dawley rat assessed as 3,4-dihydroxyphenylacetic acid level in brain striatum at 53 umol/kg, sc after 1 hr by HPLC/EC analysis relative to control; assay type: functional; parameters: scale not given: the % may be the effect or the level left; how it was run: as §3
[16] = target: Sodium-dependent serotonin transporter (Homo sapiens) (UniProt P31645); test: Displacement of [3H]-imipramine from human serotonin transporter at 10 uM relative to control
How it was run: (§4)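 Competition binding run by a contract lab, read as % inhibition of control specific binding at a single test concentration. Radioligand per target: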

[17] = tested on: Rattus norvegicus; test: In vivo inhibition of MAO-A in Sprague-Dawley rat assessed as decrease in 3,4-dihydroxyphenylacetic acid level in brain striatum at 43 umol/kg, sc up to 2 hrs by microdialysis method; assay type: functional, organism-based
How it was run: (§5)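 Single subcutaneous dose to freely moving rats. Striatal DOPAC and 3-MT were sampled by microdialysis and measured by HPLC/EC over 2 h after dosing at time 0. Levels are expressed as % of saline control (n = 1–2).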

[18] = tested on: Rattus norvegicus; test: In vivo inhibition of MAO-A in Sprague-Dawley rat assessed as increase in 3-methoxytyramine level in brain striatum at 43 umol/kg, sc up to 2 hrs by microdialysis method; assay type: functional, organism-based; how it was run: as §5
[19] = target: Sodium-dependent noradrenaline transporter (Homo sapiens) (UniProt P23975); test: Displacement of [3H]-nisoxetin from human norepinephrine transporter at 1 uM relative to control; how it was run: as §4
[20] = target: Sodium-dependent dopamine transporter (Homo sapiens) (UniProt Q01959); test: Displacement of [3H]BTCP from human dopamine transporter at 1 uM relative to control; how it was run: as §4
[21] = target: Histamine H1 receptor (Homo sapiens) (UniProt P35367); test: Displacement of histamine from human histamine H1 receptor at 1 uM relative to control; how it was run: as §4
[22] = target: Adrenergic receptor alpha-2 (Rattus norvegicus) (UniProt P22086+P19328+P22909); test: Displacement of [3H]-RX-821002 from rat alpha-2 adrenergic receptor at 1 uM relative to control; how it was run: as §4
[23] = target: T3, Adrenergic receptor alpha-1 (Rattus norvegicus) (UniProt P15823+P23944+P43140); test: Displacement of [3H]-prazosin from rat alpha-1 adrenergic receptor at 10 uM relative to control; how it was run: as §4
[24] = target: 5-hydroxytryptamine receptor 2A (Homo sapiens) (UniProt P28223); test: Displacement of [3H]-ketanserin from human 5-HT2A receptor at 1 uM relative to control; how it was run: as §4
[25] = target: T4, 5-hydroxytryptamine receptor 1A (Homo sapiens) (UniProt P08908); test: Displacement of [3H]8-OH-DPAT from human 5-HT1A receptor at 1 uM relative to control; how it was run: as §4
T4 sequence (whole entry): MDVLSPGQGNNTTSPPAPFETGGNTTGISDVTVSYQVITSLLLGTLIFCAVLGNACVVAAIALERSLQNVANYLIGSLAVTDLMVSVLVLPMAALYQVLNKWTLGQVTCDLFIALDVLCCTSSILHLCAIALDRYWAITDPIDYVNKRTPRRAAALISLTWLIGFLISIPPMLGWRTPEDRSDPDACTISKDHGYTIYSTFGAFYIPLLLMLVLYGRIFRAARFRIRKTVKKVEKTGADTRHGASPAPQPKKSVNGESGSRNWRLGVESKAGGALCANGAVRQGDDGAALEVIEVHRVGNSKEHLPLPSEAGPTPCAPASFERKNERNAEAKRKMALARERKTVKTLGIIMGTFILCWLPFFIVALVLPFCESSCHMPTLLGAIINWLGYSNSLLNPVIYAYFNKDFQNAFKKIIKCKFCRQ

[26] = target: Sodium-dependent serotonin transporter (Homo sapiens) (UniProt P31645); test: Displacement of [3H]-imipramine from human serotonin transporter at 1 uM relative to control; how it was run: as §4
[27] = target: T3, Adrenergic receptor alpha-1 (Rattus norvegicus); test: Displacement of [3H]-prazosin from rat alpha-1 adrenergic receptor at 1 uM relative to control; how it was run: as §4

Chain of Histamine H1 receptor (Homo sapiens) (P35367 whole entry): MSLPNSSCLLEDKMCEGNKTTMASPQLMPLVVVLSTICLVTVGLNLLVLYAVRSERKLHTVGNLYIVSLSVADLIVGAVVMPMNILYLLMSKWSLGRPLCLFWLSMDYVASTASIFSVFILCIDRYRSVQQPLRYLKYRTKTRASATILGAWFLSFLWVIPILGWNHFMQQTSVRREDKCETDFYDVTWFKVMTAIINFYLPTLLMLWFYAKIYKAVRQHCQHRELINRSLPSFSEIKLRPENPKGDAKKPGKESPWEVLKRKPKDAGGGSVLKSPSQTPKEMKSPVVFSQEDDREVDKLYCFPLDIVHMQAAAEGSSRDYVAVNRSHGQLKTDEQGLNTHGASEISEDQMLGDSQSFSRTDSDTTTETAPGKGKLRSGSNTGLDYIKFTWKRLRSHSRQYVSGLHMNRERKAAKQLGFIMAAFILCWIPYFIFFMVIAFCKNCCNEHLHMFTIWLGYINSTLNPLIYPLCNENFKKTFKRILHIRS
Chain of Sodium-dependent serotonin transporter (Homo sapiens) (P31645 whole entry, looked up): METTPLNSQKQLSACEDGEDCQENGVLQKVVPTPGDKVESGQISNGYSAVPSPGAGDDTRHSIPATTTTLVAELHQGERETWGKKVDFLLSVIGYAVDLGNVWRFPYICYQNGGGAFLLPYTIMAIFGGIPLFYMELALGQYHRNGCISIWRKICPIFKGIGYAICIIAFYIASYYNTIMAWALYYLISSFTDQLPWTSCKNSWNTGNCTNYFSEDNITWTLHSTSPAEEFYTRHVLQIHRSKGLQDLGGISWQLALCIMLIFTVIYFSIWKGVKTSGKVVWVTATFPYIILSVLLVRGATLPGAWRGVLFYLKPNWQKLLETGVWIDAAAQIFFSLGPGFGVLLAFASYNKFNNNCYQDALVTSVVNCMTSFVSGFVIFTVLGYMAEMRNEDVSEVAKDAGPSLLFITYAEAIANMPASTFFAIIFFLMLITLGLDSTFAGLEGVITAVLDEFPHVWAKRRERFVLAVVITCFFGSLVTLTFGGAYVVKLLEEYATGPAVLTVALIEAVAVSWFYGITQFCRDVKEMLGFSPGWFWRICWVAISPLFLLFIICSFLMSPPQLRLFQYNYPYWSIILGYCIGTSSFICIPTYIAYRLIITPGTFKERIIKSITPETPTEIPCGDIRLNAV
Chain of Sodium-dependent dopamine transporter (Homo sapiens) (Q01959 whole entry): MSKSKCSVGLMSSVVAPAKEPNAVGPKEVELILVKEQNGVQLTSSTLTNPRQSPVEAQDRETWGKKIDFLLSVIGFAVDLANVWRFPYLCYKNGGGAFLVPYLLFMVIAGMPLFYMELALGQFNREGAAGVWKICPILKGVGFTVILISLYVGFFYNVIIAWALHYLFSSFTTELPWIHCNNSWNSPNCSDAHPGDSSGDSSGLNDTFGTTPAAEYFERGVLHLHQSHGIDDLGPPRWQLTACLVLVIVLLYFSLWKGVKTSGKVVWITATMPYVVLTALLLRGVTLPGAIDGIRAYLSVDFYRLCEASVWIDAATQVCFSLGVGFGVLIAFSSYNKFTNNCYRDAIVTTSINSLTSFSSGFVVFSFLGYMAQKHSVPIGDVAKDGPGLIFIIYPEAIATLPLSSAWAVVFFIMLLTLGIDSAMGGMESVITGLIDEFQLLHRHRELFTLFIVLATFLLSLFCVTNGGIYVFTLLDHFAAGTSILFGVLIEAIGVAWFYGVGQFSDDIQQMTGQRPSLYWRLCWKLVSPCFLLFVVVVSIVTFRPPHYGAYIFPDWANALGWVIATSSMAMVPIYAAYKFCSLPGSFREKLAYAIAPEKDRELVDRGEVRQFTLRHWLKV
Chain of Sodium-dependent noradrenaline transporter (Homo sapiens) (P23975 whole entry): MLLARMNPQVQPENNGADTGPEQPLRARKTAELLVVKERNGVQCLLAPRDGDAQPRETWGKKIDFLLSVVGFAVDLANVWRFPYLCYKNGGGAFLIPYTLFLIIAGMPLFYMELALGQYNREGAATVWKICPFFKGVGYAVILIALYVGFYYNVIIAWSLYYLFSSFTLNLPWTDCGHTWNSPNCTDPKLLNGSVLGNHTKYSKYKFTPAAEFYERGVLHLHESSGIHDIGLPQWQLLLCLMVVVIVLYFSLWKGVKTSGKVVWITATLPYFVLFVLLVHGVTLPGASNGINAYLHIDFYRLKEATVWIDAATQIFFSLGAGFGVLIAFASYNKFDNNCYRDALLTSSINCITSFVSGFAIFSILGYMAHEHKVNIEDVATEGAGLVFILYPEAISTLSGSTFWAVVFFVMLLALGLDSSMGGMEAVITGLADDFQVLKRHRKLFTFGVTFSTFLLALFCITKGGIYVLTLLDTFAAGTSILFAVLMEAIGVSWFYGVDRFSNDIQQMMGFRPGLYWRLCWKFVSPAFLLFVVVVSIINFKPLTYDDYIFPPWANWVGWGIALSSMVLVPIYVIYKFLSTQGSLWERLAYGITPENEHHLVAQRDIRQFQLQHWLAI
Chain of 5-hydroxytryptamine receptor 2A (Homo sapiens) (P28223 whole entry): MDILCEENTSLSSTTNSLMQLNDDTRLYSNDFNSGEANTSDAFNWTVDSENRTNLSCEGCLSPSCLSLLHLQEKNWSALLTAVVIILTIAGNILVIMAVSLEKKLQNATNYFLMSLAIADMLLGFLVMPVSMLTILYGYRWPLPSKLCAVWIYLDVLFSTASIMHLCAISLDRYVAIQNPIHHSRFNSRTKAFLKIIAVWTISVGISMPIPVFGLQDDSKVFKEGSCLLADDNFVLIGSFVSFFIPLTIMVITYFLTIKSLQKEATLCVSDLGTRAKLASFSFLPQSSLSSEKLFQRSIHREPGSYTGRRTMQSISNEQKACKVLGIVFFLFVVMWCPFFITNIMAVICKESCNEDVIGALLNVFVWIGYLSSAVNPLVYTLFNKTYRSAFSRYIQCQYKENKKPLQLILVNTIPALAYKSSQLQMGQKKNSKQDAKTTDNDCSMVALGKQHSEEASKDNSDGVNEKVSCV
Chain of D(2) dopamine receptor (P14416 whole entry): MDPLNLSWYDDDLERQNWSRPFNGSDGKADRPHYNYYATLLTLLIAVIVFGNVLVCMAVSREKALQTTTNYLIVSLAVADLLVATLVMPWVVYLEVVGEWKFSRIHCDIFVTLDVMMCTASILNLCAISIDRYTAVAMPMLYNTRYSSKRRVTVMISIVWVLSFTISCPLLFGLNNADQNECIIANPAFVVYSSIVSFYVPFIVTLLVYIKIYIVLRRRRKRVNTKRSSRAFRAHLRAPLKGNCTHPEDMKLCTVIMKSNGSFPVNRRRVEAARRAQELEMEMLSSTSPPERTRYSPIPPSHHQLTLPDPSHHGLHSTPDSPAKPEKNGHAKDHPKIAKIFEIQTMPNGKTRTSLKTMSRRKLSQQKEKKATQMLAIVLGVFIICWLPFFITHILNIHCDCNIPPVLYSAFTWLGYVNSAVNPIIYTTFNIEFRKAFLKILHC

SMILES: O=c1oc2ccccc2cc1CN1CCCC1 [listing 1 of 2 here]
- Ratio IC50 [1]: > 15.8

SMILES: O=C(NCCN1CCOCC1)c1ccc(Cl)cc1 [MOCLOBEMIDE]
- Activity [2]: 80%
- Activity [3]: 398%
- Activity [4]: 18%

SMILES: COc1ccc2oc(=O)c(CN3CCCC3)cc2c1
- Ratio IC50 [1]: > 22.3

SMILES: CCCOc1ccc2oc(=O)c(CN3CCCC3)cc2c1
- IC50 [5]: 22.3 µM
- Ratio IC50 [1]: 10.3
- IC50 [6]: 2.16 µM

SMILES: Cl.O=c1oc2ccc(C(F)(F)F)cc2cc1CN1CCCC1
- solubility [7]: > 5000 µg/mL

SMILES: COc1ccc2oc(=O)c(CN3CCCC3)cc2c1.Cl
- solubility [7]: > 5000 µg/mL

SMILES: O=c1oc2ccccc2cc1CN1CCCC1 [listing 2 of 2 here]
- remaining at 1 h, 5 µM [8]: < 5%
- Activity [9]: 106%
- Activity [10]: 164%
- Activity [11]: 58%
- IC50 [5]: > 100 µM
- IC50 [6]: 6.32 µM

SMILES: O=c1oc2ccc(C(F)(F)F)cc2cc1CN1CCCC1 [listing 1 of 2 here]
- Activity [9]: 104%
- Activity [10]: 88%
- Activity [11]: 77%
- IC50 [12]: > 30 µM
- IC50 [5]: > 100 µM
- IC50 [6]: 8.46 µM

SMILES: Cl.O=c1oc2ccc([N+](=O)[O-])cc2cc1CN1CCCC1
- solubility [7]: > 5000 µg/mL

SMILES: C#CCN(C)[C@H](C)Cc1ccccc1 [SELEGILINE]
- Activity [13]: 96%
- Activity [14]: 146%
- Activity [15]: 36%

SMILES: Nc1ccc2oc(=O)c(CN3CCCC3)cc2c1
- inhibition [16]: 1%
- inhibition [17]: Active
- inhibition [18]: Active
- inhibition [19]: -2%
- inhibition [20]: 0%
- inhibition [21]: 13%
- inhibition [22]: 2%
- inhibition [23]: 4%
- inhibition [24]: -4%
- inhibition [25]: 0%
- Ratio IC50 [1]: > 26.5

SMILES: O=c1oc2ccc(C(F)(F)F)cc2cc1CN1CCCC1 [listing 2 of 2 here]
- inhibition [19]: 1%
- inhibition [26]: -4%
- inhibition [20]: 8%
- inhibition [21]: 4%
- inhibition [22]: 20%
- inhibition [27]: 4%
- inhibition [24]: 20%
- inhibition [25]: 8%
- Ratio IC50 [1]: > 11.8

SMILES: CCCNCc1cc2ccccc2oc1=O
- Ratio IC50 [1]: 3.6
